From ChEMBL document CHEMBL4049408, “Exploration of 2-((Pyridin-4-ylmethyl)amino)nicotinamide Derivatives as Potent Reversal Agents against P-Glycoprotein-Mediated Multidrug Resistance” (J Med Chem, 2017)

Assays:
K562/A02 [1] = test: Cytotoxicity against human K562/A02 cells overexpressing P-gp after 48 hrs by MTT assay; assay type: functional, cell-based; conditions: K562/A02, 48 h
In short: (§1)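 MTT viability in parental K562 and P-gp-overexpressing K562/A02 cells. Compound alone at a concentration series gives the IC50. Mean ± SD of three independent tests.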

K562 [2] = test: Cytotoxicity against human K562 cells after 48 hrs by MTT assay; assay type: functional, cell-based; conditions: K562, 48 h; in short: as §1
[3] = (§2) Cytotoxicity against human K562/A02 cells assessed as cell survival at 5 uM after 48 hrs by MTT assay relative to control; assay type: cell-based; conditions: K562/A02 cells, read-out: Survival
In short: (§3)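 MTT viability assay in P-gp-overexpressing, ADM-resistant K562/A02 cells, alongside parental K562. […] Values are mean ± SD of three independent tests.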

[4] = biological target: T1, ATP-dependent translocase ABCB1 (Homo sapiens, UniProt P08183); test: Inhibition of ABCB1 in human K562/A02 cells assessed as potentiation of adriamycin-mediated cytotoxicity by measuring reduction in ADR IC50 at 5 uM after 48 hrs by MTT assay relative to control; assay type: cell-based
In short: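 K562/A02 cells exposed to a series of adriamycin concentrations with modulator at 5.0 µM; 0.1% DMSO as solvent control. IC50 read by MTT. Reversal fold = IC50 without inhibitor / IC50 with inhibitor. Mean ± SD of three independent tests.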

K562/A02 [5] = test: as §2; assay type: cell-based; conditions: k562/a02, 48 h, 5 µM; in short: as §3
K562 [6] = test: Resistance index, ratio of IC50 for human K562/A02 cells to IC50 for human K562 cells; assay type: functional
In short: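 Adriamycin IC50 measured by MTT in K562/A02 and in parental K562 cells. Fold resistance is the ratio of the resistant-line IC50 to the sensitive-line IC50. Mean ± SD of three independent tests.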

[7] = biological target: T1, ATP-dependent translocase ABCB1; test: Inhibition of ABCB1 in human K562/A02 cells assessed as increase in intracellular Rh123 accumulation at 5 uM up to 90 mins by flow cytometry; assay type: cell-based; conditions: 1.5 h
In short: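 K562/A02 cells treated with 5.0 µM modulator; Rh123-associated mean fluorescence intensity read by flow cytometry at 5, 10, 25, 30, 60 and 90 min. Untreated cells as negative control. Mean ± SD of three experiments.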

[8] = biological target: T1, ATP-dependent translocase ABCB1; test: Substrate activity at ABCB1 ATPase in human ABCB1 membrane fraction assessed as increase in ATPase activity at 50 uM preincubated with compound followed by addition of MgATP measured after 1 hr by luciferase reporter gene assay relative to control; assay type: cell membranes
[9] = Inhibition of CYP3A4 in rat liver microsomes assessed as 6beta-hydroxytestosterone formation using testosterone as substrate by reverse-phase HPLC analysis; assay type: ADME

T1 sequence (P08183 whole entry): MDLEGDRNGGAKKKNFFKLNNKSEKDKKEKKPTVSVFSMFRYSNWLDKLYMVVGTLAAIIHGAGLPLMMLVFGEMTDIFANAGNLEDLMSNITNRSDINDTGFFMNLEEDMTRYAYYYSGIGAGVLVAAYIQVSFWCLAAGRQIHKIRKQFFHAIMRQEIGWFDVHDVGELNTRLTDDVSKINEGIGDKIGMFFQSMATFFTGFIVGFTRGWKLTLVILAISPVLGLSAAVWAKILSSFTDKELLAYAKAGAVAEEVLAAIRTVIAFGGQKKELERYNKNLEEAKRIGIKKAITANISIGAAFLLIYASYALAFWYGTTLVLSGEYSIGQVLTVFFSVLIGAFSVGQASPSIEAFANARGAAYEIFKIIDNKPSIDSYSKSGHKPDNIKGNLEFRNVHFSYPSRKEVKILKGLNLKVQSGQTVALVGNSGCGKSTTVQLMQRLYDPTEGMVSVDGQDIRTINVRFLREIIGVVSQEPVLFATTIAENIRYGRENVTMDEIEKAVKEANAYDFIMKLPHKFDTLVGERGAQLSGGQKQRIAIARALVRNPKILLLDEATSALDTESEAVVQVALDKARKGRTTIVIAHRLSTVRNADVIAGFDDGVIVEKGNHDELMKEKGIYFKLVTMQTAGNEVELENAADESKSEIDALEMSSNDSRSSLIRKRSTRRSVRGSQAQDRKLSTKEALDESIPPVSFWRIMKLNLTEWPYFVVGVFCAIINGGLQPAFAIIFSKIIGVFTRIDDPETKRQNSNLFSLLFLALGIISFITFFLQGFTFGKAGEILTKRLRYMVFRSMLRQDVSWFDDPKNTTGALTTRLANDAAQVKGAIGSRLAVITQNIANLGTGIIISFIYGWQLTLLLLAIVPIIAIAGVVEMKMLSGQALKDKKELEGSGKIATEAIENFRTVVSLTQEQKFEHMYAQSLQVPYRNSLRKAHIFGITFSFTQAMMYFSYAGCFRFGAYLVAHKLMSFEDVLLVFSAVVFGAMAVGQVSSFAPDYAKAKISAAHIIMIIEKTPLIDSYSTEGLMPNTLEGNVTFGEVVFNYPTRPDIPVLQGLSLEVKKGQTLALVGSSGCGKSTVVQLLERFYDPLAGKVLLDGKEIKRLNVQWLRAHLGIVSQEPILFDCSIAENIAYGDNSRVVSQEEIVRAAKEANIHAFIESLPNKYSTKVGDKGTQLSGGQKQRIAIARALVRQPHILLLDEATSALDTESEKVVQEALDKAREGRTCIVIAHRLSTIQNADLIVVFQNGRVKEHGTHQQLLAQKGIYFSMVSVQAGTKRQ

SMILES	IC50 (K562/A02 [1]) [µM]	IC50 (K562 [2]) [µM]	viability at 48 h, 5 µM [3] [%]	fold change (FC) [4]	Activity (K562/A02 [5])	Ratio IC50 (K562 [6])	inhibition (INH) [7]	fold change (FC) [8]	inhibition (INH) [9]
O=C(Nc1ccc(F)c(Cl)c1)c1cccnc1NCc1ccncc1	27.9	78.9	> 90	6.6					
COc1cc2c(cc1OC)CN(C(=O)c1cccnc1NCc1ccncc1)CC2	85.7	72.5		17.97	Non-Toxic				
COc1cccc(NC(=O)c2cccnc2NCc2ccncc2)c1	> 100	> 100	> 90	3.76					
O=C(Nc1ccc(CCN2CCOCC2)cc1)c1cccnc1NCc1ccncc1	> 100	> 100		5.64	Non-Toxic				
COc1cccc2c1C(=O)c1c(O)c3c(c(O)c1C2=O)C[C@@](O)(C(=O)CO)C[C@@H]3O[C@H]1C[C@H](N)[C@H](O)[C@H](C)O1.Cl [DOXORUBICIN HYDROCHLORIDE]	54 to 56.8	0.51 to 0.58				105.8			
COc1ccc(C2c3cc(OC)c(OC)cc3CCN2C(=O)c2cccnc2NCc2ccncc2)cc1OC (stereo unspecified)	> 100	> 100		3.44	Non-Toxic				
COc1ccc(CCN(C)CCCC(C#N)(c2ccc(OC)c(OC)c2)C(C)C)cc1OC (stereo unspecified)	31.3 to 33.6	36.7 to 37.3					Active	2.56	
COc1cccc(-c2nnc(NC(=O)c3cccnc3NCc3ccncc3)s2)c1	> 100	39.5	> 90	4.6					
O=C(Nc1ccc2c(c1)Cc1ccccc1-2)c1cccnc1NCc1ccncc1	> 100	70		13.65	Non-Toxic				
CN1CCN(CCc2ccc(NC(=O)c3cccnc3NCc3ccncc3)cc2)CC1	> 100	> 100		2.04	Non-Toxic				
COc1ccc(CCNC(=O)c2cccnc2NCc2ccncc2)cc1OC	> 100	> 100	> 90	16.6					
O=C(NC(c1ccccc1)c1ccccc1)c1cccnc1NCc1ccncc1	> 100	> 100		3.94	Non-Toxic				
COc1ccc(NC(=O)c2cccnc2NCc2ccncc2)cc1Cl	> 100	> 100	> 90	5.29					
COc1cc(NC(=O)c2cccnc2NCc2ccncc2)cc(OC)c1OC	> 100	> 100	> 90	3.51					
O=C(Nc1nc2ccccc2[nH]1)c1cccnc1NCc1ccncc1	> 100	> 100	> 90	1.69					
O=C(c1cccnc1NCc1ccncc1)N1CCC(N2CCCCC2)CC1	> 100	51.4	> 90	1.2					
CC(=O)N1CCN(c2ccc(OCC3COC(Cn4ccnc4)(c4ccc(Cl)cc4Cl)O3)cc2)CC1 (stereo unspecified) [KETOCONAZOLE]									Dose-dependent effect
CC(C)(C)c1ccc(NC(=O)c2cccnc2NCc2ccncc2)cc1	> 100	> 100	> 90	4.27					

SMILES	IC50 (K562/A02 [1]) [µM]	IC50 (K562 [2]) [µM]	viability at 48 h, 5 µM [3] [%]	fold change (FC) [4]	Activity (K562/A02 [5])	Ratio IC50 (K562 [6])	inhibition (INH) [7]	fold change (FC) [8]	inhibition (INH) [9]
Cc1cccc(Cl)c1NC(=O)c1cnc(NC(=O)c2cccnc2NCc2ccncc2)s1	86	57.7		7.95	Non-Toxic				
O=C(Nc1ccc(N2CCCCC2)cc1)c1cccnc1NCc1ccncc1	> 100	> 100	> 90	5.21					
O=C(Nc1cccc2ccccc12)c1cccnc1NCc1ccncc1	> 100	> 100	> 90	7.74					
CN1CCN(c2ccc(NC(=O)c3cccnc3NCc3ccncc3)cc2)CC1	> 100	> 100	> 90	4.93					
O=C(c1cccnc1NCc1ccncc1)N(Cc1ccccc1)Cc1ccccc1	82.2	76.4		10.14	Non-Toxic				
O=C(c1ccccc1)c1ccccc1NC(=O)c1cccnc1NCc1ccncc1	> 100	> 100		1.28	Non-Toxic				
COc1ccc(CN(C)C(=O)c2cccnc2NCc2ccncc2)cc1OC	> 100	> 100	> 90	9.58					
O=C(Nc1ccc(-c2ccccc2)cc1)c1cccnc1NCc1ccncc1	27.9	17	> 90	12.69					
O=C(Nc1ccc(OC(F)(F)F)cc1)c1cccnc1NCc1ccncc1	28.7	24.2	> 90	8.42					
COc1cc2c(cc1OC)C(c1ccccc1)N(C(=O)c1cccnc1NCc1ccncc1)CC2 (stereo unspecified)	> 100	> 100		2.96	Non-Toxic				
O=C(NCc1ccncc1)c1cccnc1NCc1ccncc1	> 100	> 100	> 90	7.92					
O=C(Nc1ccc(N2CCOCC2)cc1)c1cccnc1NCc1ccncc1	> 100	> 100	> 90	18.8					
COc1cc2c(cc1OC)C(C(C)(C)C)N(C(=O)c1cccnc1NCc1ccncc1)CC2 (stereo unspecified)	> 100	> 100		2.66	Non-Toxic				
O=C(NC1CCCc2ccccc21)c1cccnc1NCc1ccncc1 (stereo unspecified)	> 100	66.1	> 90	4.24					
O=C(NCCc1cccs1)c1cccnc1NCc1ccncc1	> 100	> 100	> 90	1.37					
COc1cc2c(cc1OC)C(Cc1cccc3ccccc13)N(C(=O)c1cccnc1NCc1ccncc1)CC2 (stereo unspecified)	> 100	> 100		2.51	Non-Toxic				
COc1cc2c(cc1OC)C(c1ccco1)N(C(=O)c1cccnc1NCc1ccncc1)CC2 (stereo unspecified)	> 100	> 100		1.52	Non-Toxic				
